Columns and labels:
[1] = Compound was evaluated for the plasma clearance to investigate its pharmacokinetic profile in dogs after intravenous administration.; type: ADME, organism-based, Canis lupus familiaris; conditions: dog
[2] = Compound was evaluated for the volume of distribution to investigate its pharmacokinetic profile in dogs after intravenous administration.; type: ADME, organism-based, Canis lupus familiaris; conditions: dog, in vivo, read-out: Volume of distribution
[3] = Selectivity index calculated as the ratio of Calcium pIC50 to that of negative inotropy IC25; type: functional
[4] = organism: Cavia porcellus; experiment: Evaluated for the negative ionotropy logarithm of the molar concentration required to depress contraction in the Langendorff-perfused guinea pig heart by 25%; type: functional
How it was run: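 Negative inotropy measured in vitro in a Langendorff-perfused guinea pig heart. Read-out is the molar concentration that depresses contraction by 25%, reported as pIC25.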

[5] = Compound was evaluated for the plasma half-life to investigate its pharmacokinetic profile in dogs after intravenous administration.; type: ADME, organism-based, Canis lupus familiaris; conditions: dog
[6] = organism: Rattus norvegicus; experiment: Evaluated for the negative logarithm of the molar concentration required to block [Ca2+] induced contraction of K+ depolarized rat aorta by 50%.; type: functional
How it was run: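 Rat aorta depolarized with potassium, then contracted by adding calcium. Read-out is the molar concentration that inhibits the calcium-induced contraction by 50%, reported as pIC50.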

| Compound | clearance [1] | Vd [2] | Selectivity index [3] | pIC25 [4] | half-life [5] | IC50 [6] |
| --- | --- | --- | --- | --- | --- | --- |
| CCO/C(O)=C1\C(COCCO)=NC(C)=C(C(=O)OC)C1c1cccc(Cl)c1Cl (configuration not stated) | 9.6 mL/min/kg | 6 L/kg | 10 | 7.4 | 7.3 h | 0.00398 µM |
| CCO/C(O)=C1\C(COCCOC)=NC(C)=C(C(=O)OC)C1c1cccc(Cl)c1Cl (configuration not stated) | – | – | 30 | 6 | – | 0.0316 µM |
| CCO/C(O)=C1\C(COCC(C)(O)Cc2ccccn2)=NC(C)=C(C(=O)OC)C1c1cccc(Cl)c1Cl (configuration not stated) | – | – | 2 | 7.5 | – | 0.0631 µM |
| CCO/C(O)=C1\C(COCC(C)(O)CSc2ncccn2)=NC(C)=C(C(=O)OC)C1c1cccc(Cl)c1Cl (configuration not stated) | – | – | 1.6 | 7.4 | – | 0.0251 µM |
| CCO/C(O)=C1\C(COCC(C)(O)Cn2ccnc2)=NC(C)=C(C(=O)OC)C1c1cccc(Cl)c1Cl (configuration not stated) | – | – | 1.6 | 7.2 | – | 0.0398 µM |
| CCO/C(O)=C1\C(COCC(C)(O)CN)=NC(C)=C(C(=O)OC)C1c1cccc(Cl)c1Cl (configuration not stated) | – | – | 2 | 6.5 | – | 0.158 µM |
| CCO/C(O)=C1\C(COCC(C)(O)CO)=NC(C)=C(C(=O)OC)C1c1cccc(Cl)c1Cl (configuration not stated) | – | – | 4 | 7 | – | 0.0251 µM |
| CCO/C(O)=C1\C(COCC(C)(O)c2ccco2)=NC(C)=C(C(=O)OC)C1c1cccc(Cl)c1Cl (configuration not stated) | – | – | 16 | 6.6 | – | 0.0158 µM |
| CCO/C(O)=C1\C(COCC(C)(C)O)=NC(C)=C(C(=O)OC)C1c1cccc(Cl)c1Cl (configuration not stated) | – | – | 10 | 7.2 | – | 0.00631 µM |
| CCCOCC1=C(C(=O)OCC)C(c2cccc(Cl)c2Cl)/C(=C(\O)OC)C(C)=N1 (configuration not stated) | – | – | 20 | 6.2 | – | 0.0316 µM |
| CCO/C(O)=C1\C(COCC(C)O)=NC(C)=C(C(=O)OC)C1c1cccc(Cl)c1Cl (configuration not stated) | – | – | 3 | 7.3 | – | 0.0158 µM |
| COC(=O)C1=C(C)NC(C)=C(C(=O)OC)C1c1ccccc1[N+](=O)[O-] [NIFEDIPINE] | – | – | 8 | 7.5 | – | – |
| CCO/C(O)=C1\C(COCC(C)(O)Cn2cncn2)=NC(C)=C(C(=O)OC)C1c1cccc(Cl)c1Cl (configuration not stated) | – | – | 3 | 7.2 | – | 0.02 µM |
| CCO/C(O)=C1\C(COCC(O)CO)=NC(C)=C(C(=O)OC)C1c1cccc(Cl)c1Cl (configuration not stated) | – | – | 8 | 6.9 | – | 0.0158 µM |
| CCO/C(O)=C1\C(COCC(C)(O)CNc2ncccn2)=NC(C)=C(C(=O)OC)C1c1cccc(Cl)c1Cl (configuration not stated) | – | – | 2 | 7.1 | – | 0.0398 µM |
